Published values from different studies.

SMILES | tested on | assay | system | setting | measurement | result
CC(=O)NC(CC(C)C)C(=O)NC(CC(C)C)C(=O)NC(Cc1ccc(O)cc1)C(N)=O (centres unmarked) | ABCB1 (Cricetulus griseus, UniProt P21448) | binding, fluorescence |  |  | Kd | 28 µM
CONC(=O)[C@H]1[C@@H](O)[C@@]2(O)c3c(OC)cc(OC)cc3O[C@@]2(c2ccc(OC)cc2)[C@@H]1c1ccccc1 | MDA-MB-231 | cell growth or viability, SRB |  |  | IC50 | 1.9 nM
CC(C)=CCOc1c2occc2cc2ccc(=O)oc12 | MRC5 | cell growth or viability, MTT |  | 24 h | IC50 | > 100000 nM
COc1ccc(C(=O)Nc2ccccc2C(=O)N[C@H](C(=O)N[C@H](CO)C(C)C)C(C)C)cc1 | MRC5 | cell growth or viability, MTT |  | 72 h | CC50 | > 250 µM
CCCCCCCCCCCC(=O)NC(C)(C)C(=O)N1CCC[C@H]1C(=O)NC(C)(C)C(=O)NC(C)(C)C(=O)N1CCC[C@H]1C(=O)NC(C)(C)C(=O)NC(C)(C)C(=O)N1CCC[C@H]1C(=O)N[C@@H](C)C(=O)NC(C)(C)C(=O)NCCC(=O)N[C@@H](C)C(=O)NC(C)(C)C(=O)NC(C)(C)C(=O)NCCC(=O)NC(C)(C)C(=O)NC(C)(C)C(=O)NC(C)(C)C(=O)N[C@@H](C)C(=O)NCCC(=O)O | MDA-MB-231 | cell growth or viability, MTT |  | 24 h | IC50 | 1000 nM
CC(C)[C@H](NC(=O)c1ccccc1NC(=O)c1ccccc1)C(=O)N[C@H](CO)C(C)C | MRC5 | cell growth or viability, MTT |  | 72 h | CC50 | > 250 µM
CN(C)CCc1c[nH]c2ccccc12 |  |  | human, plasma | intravenous, 9 mg, 7 min, healthy volunteers, infusion | concentration | 15.9 ng/mL
C=C(C)[C@@H]1CC[C@]2(NCCN3CCS(=O)(=O)CC3)CC[C@]3(C)[C@H](CC[C@@H]4[C@@]5(C)CC=C(C6=CC[C@@](COc7ncccc7C#N)(C(=O)O)CC6)C(C)(C)[C@@H]5CC[C@]43C)[C@@H]12 |  |  | human, plasma | oral, 100 mg, 24 h, fed, tablet | concentration | 408 ng/mL
